Measured values from ChEMBL document CHEMBL4428072, “Pharmacophore Model To Discover OX1 and OX2 Orexin Receptor Ligands” (J Med Chem, 2016).
Active and inactive are the calls of the source. The rule behind the calls is not given here.

Key:
Orexin receptor type 2 [1] = target: T1, Orexin receptor type 2 (Homo sapiens, UniProt O43614); assay: Displacement of [125I]-orexin A from human OX2 receptor expressed in […] after 90 mins by scintillation counting
T1 sequence (O43614 whole entry): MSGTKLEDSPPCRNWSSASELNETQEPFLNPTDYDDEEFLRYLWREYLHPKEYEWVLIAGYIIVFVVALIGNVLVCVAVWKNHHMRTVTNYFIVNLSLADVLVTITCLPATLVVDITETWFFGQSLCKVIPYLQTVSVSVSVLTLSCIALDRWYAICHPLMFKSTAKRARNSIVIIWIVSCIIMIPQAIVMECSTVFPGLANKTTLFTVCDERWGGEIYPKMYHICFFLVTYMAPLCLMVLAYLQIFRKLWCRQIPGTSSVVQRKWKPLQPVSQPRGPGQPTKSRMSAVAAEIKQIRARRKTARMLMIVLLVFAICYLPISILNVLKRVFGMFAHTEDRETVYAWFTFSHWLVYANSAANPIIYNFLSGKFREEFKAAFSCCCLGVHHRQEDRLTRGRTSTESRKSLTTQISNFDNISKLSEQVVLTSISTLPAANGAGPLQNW
How it was run: (§1)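 Intact CHO-hOX1 or CHO-hOX2 cells in HBM + 0.1% stripped BSA + 30 μM dyngo 4a, preincubated 10 min (10 μM antagonist used to define nonspecific binding). 0.05 nM [125I]-orexin-A added with compound (10 nM–100 μM, 10-fold series). Incubated 90 min at room temperature, wells dried, scintillation counted. At least three experiments; IC50/Ki by nonlinear fitting.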

[2] = target: T2, Orexin receptor type 2 (Homo sapiens) (UniProt O43614); settings: CHO, at 5 µM
T2 sequence (whole entry): T1 sequence (O43614 whole entry)

Homo sapiens [3] = species on record: Homo sapiens; assay: Ratio of Ki for human OX1 receptor expressed in CHO cells to Ki for human OX2 receptor expressed in CHO cells by Ca2+ elevation based assay; assay type: cell-based
How it was run: (§2)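 Functional inhibition in CHO-hOX1 or CHO-hOX2 cells. Antagonist (10 nM–100 μM, 10-fold series) preincubated 10 min at 37 °C, then 0.3 nM orexin-A added. Ca2+ measured with Calcium 4 dye at 485/525 nm. Ki derived from inhibition of the orexin-A response. Three independent experiments in quadruplicate; mean ± SEM.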

[4] = target: T3, Orexin/Hypocretin receptor type 1 (Homo sapiens, UniProt O43613); assay: Antagonist activity at human OX1 receptor expressed in […] assessed as inhibition of orexin A-induced Ca2+ elevation after 30 mins in presence of orexin A by FLIPR calcium 4 assay; assay type: functional, cell-based; how it was run: as §2
T3 sequence (O43613 whole entry): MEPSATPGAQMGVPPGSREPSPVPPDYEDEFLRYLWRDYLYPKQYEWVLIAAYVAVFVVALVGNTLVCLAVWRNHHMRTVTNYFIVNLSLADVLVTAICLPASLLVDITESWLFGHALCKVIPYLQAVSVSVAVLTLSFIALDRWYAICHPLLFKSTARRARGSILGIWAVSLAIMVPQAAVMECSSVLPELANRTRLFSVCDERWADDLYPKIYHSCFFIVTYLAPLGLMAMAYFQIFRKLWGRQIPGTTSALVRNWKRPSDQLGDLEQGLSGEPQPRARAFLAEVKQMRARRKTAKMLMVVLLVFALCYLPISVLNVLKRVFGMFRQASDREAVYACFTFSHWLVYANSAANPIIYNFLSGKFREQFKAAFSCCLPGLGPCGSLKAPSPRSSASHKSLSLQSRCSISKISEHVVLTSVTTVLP

[5] = target: T4, Orexin/Hypocretin receptor type 1 (Homo sapiens) (UniProt O43613); assay: Antagonist activity at human OX1 receptor expressed in CHO cells assessed as inhibition of orexin A-induced Ca2+ elevation at 5 uM after 30 mins by FLIPR calcium 4 assay; assay type: functional, cell-based
T4 sequence (whole entry): T3 sequence (O43613 whole entry)
How it was run: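 Screening second round: after the 5 μM compound agonist read in CHO-hOX1 cells, 0.3 nM orexin-A was added at 30 s to all wells and the inhibition of the Ca2+ response was read by Calcium 4 fluorescence at 37 °C. Vehicle controls were included in each column. Tested once in triplicate.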

[6] = target: T4, Orexin/Hypocretin receptor type 1 (Homo sapiens); assay: Displacement of [125I]-orexin A from human OX1 receptor expressed in […] at 10 uM after 90 mins by scintillation counting
[7] = target: T4, Orexin/Hypocretin receptor type 1 (Homo sapiens); assay: Ratio of Ki for human OX1 receptor expressed in […] assessed as inhibition of orexin A-induced Ca2+ elevation to Ki for human OX1 receptor expressed in CHO cells by [125I]-orexin A displacement assay
Orexin receptor type 2 [8] = target: T1, Orexin receptor type 2; assay: Antagonist activity at human OX2 receptor expressed in […] assessed as inhibition of orexin A-induced Ca2+ elevation […] in presence of orexin A by FLIPR calcium 4 assay; assay type: functional, cell-based; how it was run: as §2
[9] = target: T4, Orexin/Hypocretin receptor type 1 (Homo sapiens); assay: Agonist activity at human OX1 receptor expressed in CHO cells assessed as induction of Ca2+ elevation at 5 uM after 30 mins by FLIPR calcium 4 assay relative to orexin-A; assay type: functional, cell-based
How it was run: (§3)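 Screening in CHO-hOX1 or CHO-hOX2 cells loaded with Calcium 4 dye in HBM (137 mM NaCl, 20 mM Hepes, 1 mM CaCl2, pH 7.4) + probenecid. Fluorescence at 485/525 nm, 37 °C. 30 s baseline, compound added to 5 μM final and read for 120 s; the delayed response was read 30 min after addition for 30 s. Tested once in triplicate; % of full orexin-A activation.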

[10] = target: T2, Orexin receptor type 2 (Homo sapiens); settings: CHO, at 10 µM
[11] = target: T2, Orexin receptor type 2 (Homo sapiens); assay: Agonist activity at human OX2 receptor expressed in CHO cells assessed as induction of Ca2+ elevation at 5 uM after 2 mins by FLIPR calcium 4 assay relative to orexin-A; assay type: functional, cell-based; how it was run: as §3
[12] = target: T4, Orexin/Hypocretin receptor type 1 (Homo sapiens); assay: Agonist activity at human OX1 receptor expressed in […] assessed as induction of Ca2+ elevation at 10 uM after 30 mins by FLIPR back ground response; assay type: functional, cell-based
How it was run: (§4)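 CHO-hOX1 or CHO-hOX2 cells plated overnight at 1.5 × 10^4 cells/well, loaded with Calcium 4 dye in HBM + probenecid for 60 min at 37 °C. Fluorescence read at 485/525 nm, 37 °C. 30 s baseline, then compound at 10 μM (tested twice in validation; thrice at 1 and 10 μM in quadruplicate in characterization). Response expressed as % of orexin-A maximal response; background response measured within each experiment.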

CHO = assay: Induction Ca2+ levels in CHO cells at 1 uM by FLIPR calcium 4 assay; assay type: functional, cell-based; settings: Cricetulus griseus
How it was run: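 Control CHO cells lacking orexin receptors, loaded with Calcium 4 dye in HBM + probenecid for 60 min at 37 °C. Compound added (1 and 10 μM) and the Ca2+ fluorescence response read at 485/525 nm at 37 °C.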

[13] = target: T2, Orexin receptor type 2 (Homo sapiens); assay: Agonist activity at human OX2 receptor expressed in […] assessed as induction of Ca2+ elevation at 10 uM after 30 mins by FLIPR calcium 4 assay relative to orexin-A; assay type: functional, cell-based; how it was run: as §4
Homo sapiens [14] = species on record: Homo sapiens; assay: Ratio of Ki for human OX1 receptor expressed in […] to Ki for human OX2 receptor expressed in […] by [125I]-orexin A displacement assay; assay type: cell membranes; how it was run: as §1
[15] = target: T4, Orexin/Hypocretin receptor type 1 (Homo sapiens); assay: Agonist activity at human OX1 receptor expressed in CHO cells assessed as induction of Ca2+ elevation at 5 uM after 2 mins by FLIPR calcium 4 assay relative to orexin-A; assay type: functional, cell-based; how it was run: as §3
[16] = target: T4, Orexin/Hypocretin receptor type 1 (Homo sapiens); assay: Agonist activity at human OX1 receptor expressed in […] assessed as induction of Ca2+ elevation at 10 uM after 30 mins by FLIPR calcium 4 assay relative to orexin-A; assay type: functional, cell-based; how it was run: as §4
[17] = target: T2, Orexin receptor type 2 (Homo sapiens); assay: Agonist activity at human OX2 receptor expressed in […] assessed as induction of Ca2+ elevation at 10 uM after 30 mins by FLIPR back ground response; assay type: functional, cell-based; how it was run: as §4
[18] = target: T4, Orexin/Hypocretin receptor type 1 (Homo sapiens); assay: Agonist activity at human OX1 receptor expressed in CHO cells assessed as induction of Ca2+ elevation at 10 uM after 30 mins in presence of TCS-1102 by FLIPR calcium 4 assay relative to orexin-A; assay type: functional, cell-based
How it was run: (§5)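 Agonist Ca2+ read in CHO-hOX1 or CHO-hOX2 cells loaded with Calcium 4 dye at 37 °C. Compound at 10 μM was added with or without 10 μM orexin antagonist to define the receptor-specific response. Expressed as % of full orexin-A response, taken from orexin-A concentration–response curves run in each experiment.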

[19] = target: T2, Orexin receptor type 2 (Homo sapiens); assay: Agonist activity at human OX2 receptor expressed in CHO cells assessed as induction of Ca2+ elevation at 10 uM after 30 mins in presence of TCS-1102 by FLIPR calcium 4 assay relative to orexin-A; assay type: functional, cell-based; how it was run: as §5

Compound	IC50 (Orexin receptor type 2 [1]) [nM]	Ki (Orexin receptor type 2 [1]) [nM]	inhibition [2] [%]	Ki [4] [nM]	inhibition [5] [%]	inhibition [6] [%]	Ratio Ki [7]	Ki (Orexin receptor type 2 [8]) [nM]	Activity [9]	inhibition [10] [%]	Activity [11]	fold change (FC) [12]	Activity [15]	Activity [16] [%]	fold change (FC) [17]	Activity (CHO)	further results
O=C(CSc1nnc(-c2cccs2)n1Cc1ccco1)Nc1ccc2c(c1)OCCO2	130	200	> 20	6000	> 20	> 50	2 to 9	300	Active	> 50	–	–	–	–	–	–	Ratio Ki (Homo sapiens [3]): 20
COc1ccc(CCNC(=O)Cn2c(-c3nonc3N)nc3ccccc32)cc1OC	500	800	> 20	13100	> 20	> 50	2 to 9	900	Active	> 50	–	–	–	–	–	–	–
COc1ccccc1OCCNC[C@@H](O)COc1cccc2[nH]c3ccccc3c12 [(R)-Carvedilol]	900	1400	–	–	–	> 70	–	–	Active	> 70	Active	3.3	Active	6.3	1.4 to 2.2	inactive	Activity [13]: 1 to 3.7%
CC(/C=C/c1ccccc1)=N/Nc1nc(Nc2ccccc2)nc(-n2nc(C)cc2C)n1	11800	17800	–	–	–	20 to 40	–	–	Active	20 to 40	Active	2.8	Active	5.4	1.4 to 2.2	inactive	Activity [13]: 1 to 3.7%; Activity [18]: 2.1%
CCOC(=O)c1c(NC(=O)C(C)Sc2nnc(CNC(=O)c3cc(OC)cc(OC)c3)n2-c2ccccc2OC)sc2c1CCC2 (centres undefined)	700	1100	> 20	7000	> 20	> 50	2 to 9	1000	Active	> 50	–	–	–	–	–	–	–
Cc1ccc(C(O)(C(=O)NNc2cc(Cl)ccc2Cl)c2ccc(C)cc2)cc1	800	1300	> 20	10300	> 20	> 50	2 to 9	1700	Active	> 50	–	–	–	–	–	–	–

Now from value to molecule, other results behind:

IC50 (Orexin receptor type 2 [1]) [nM]	Ki (Orexin receptor type 2 [1]) [nM]	inhibition [2] [%]	Ki [4] [nM]	inhibition [5] [%]	inhibition [6] [%]	Ratio Ki [7]	Ki (Orexin receptor type 2 [8]) [nM]	Activity [9]	inhibition [10] [%]	Activity [11]	fold change (FC) [12]	Activity [15]	Activity [16] [%]	fold change (FC) [17]	Compound	Activity (CHO)	further results
1700	2500	–	–	–	> 70	–	–	Active	> 70	Active	3.4	Active	7.3	1.4 to 2.2	COC(=O)CN(C(C)=O)C(c1ccccc1)c1cc(Br)ccc1NC(=O)c1ccccc1Cl (centres undefined)	inactive	Activity [13]: 1 to 3.7%; Ratio Ki (Homo sapiens [14]): 10
70	100	> 20	46700	> 20	> 50	2 to 9	100	Active	> 50	–	–	–	–	–	COc1ccc(N(CC(=O)NC(C)c2ccccc2)S(=O)(=O)c2ccc(OC)c(OC)c2)cc1 (centres undefined)	–	Ratio Ki (Homo sapiens [3]): 50
–	–	–	16200	> 20	> 50	–	–	Active	–	–	–	–	–	–	Cc1cccc2c1[nH]c1nc(N/N=C\c3c4ccccc4cc4ccccc34)nnc12	–	–
700	1000	> 20	21600	> 20	> 50	2 to 9	1200	Active	> 50	–	–	–	–	–	C=CCN1C(=O)C2(Nc3ccccc3C(=O)N2c2ccccc2OC)c2ccccc21 (centres undefined)	–	–
–	–	–	–	–	20 to 40	–	–	Active	20 to 40	Active	1.9	Active	2.7	1.4 to 2.2	COc1ccc(Nc2nc(NCc3ccco3)nc(N/N=C\c3cc(Br)c(O)c(Br)c3)n2)cc1	inactive	Activity [19]: 3.5%
